# Screening data deposited in PubChem by The Scripps Research Institute Molecular Screening Center.
# Sampled rows, rich in hits. Any-hit rate of the full collection: about 2.7%.
# pPAFAH FP inh: pPAFAH enzyme inhibitors, primary screen, biochemical, fluorescence polarization, human. inhibition, % at 3.39 µM. Platelet-activating factor acetylhydrolase (Homo sapiens), Q13093. 1.5% of 330,000 active. recombinant pPAFAH, FP-rhodamine probe fluorescence polarization;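 active = inhibition above the mean inhibition across the screen plus 3 SD, cut at about 25% in these data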;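 note: inhibitors block binding of the rhodamine activity-based probe so polarization drops; 0% = enzyme with DMSO and 100% = wells lacking pPAFAH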
# ARFGAP1 inhibitor: inhibitors of rat ARFGAP1 GAP activity, primary screen, biochemical, fluorescence polarization, GDP tracer; ADP-ribosylation factor GTPase-activating protein 1 (Rattus norvegicus), Q62848; Arfgap1-stimulated ARF1 GTP hydrolysis, GDP FP detection; inhibition, % at 16.5 µM; 0.26% of 360,000 active; AID 651572, 2012;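 active = inhibition above a per-plate limit, mean inhibition of low control wells plus 3 SD, cut at about 25% in these data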;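 note: 0% = DMSO wells with enzyme and 100% = wells lacking Arfgap1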
#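 Assay system: Rat Arfgap1 GAP domain (His6, aa 1-136), purified enzyme | Buffer or medium: HEPES 25 mM pH 7.5, NaCl 150 mM, MgCl2, DTT | Schedule: GTP hydrolysis reaction 2 h at 25 °C | Signal: FP of antibody-bound GDP Alexa 633 tracer, ex 620/em 688 nm | Measure: Percent inhibition of Arfgap1-stimulated GTP hydrolysis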
# PAFAH1B2 inh: PAFAH1B2 enzyme inhibitors, primary screen, biochemical, fluorescence polarization, human | recombinant PAFAH1B2, FP-rhodamine activity probe | inhibition, % at 3.39 µM | 1.2% of 340,000 active;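 active = inhibition above the mean of all tested compounds plus 3 SD, cut at about 24% in these data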;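 note: 0% = enzyme with DMSO and 100% = wells lacking PAFAH1B2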
# PAFAH1B3 FP inh: PAFAH1B3 enzyme inhibitors, primary screen, biochemical, fluorescence polarization, human | 0.28% of 340,000 active | AID 492972, 2010 | recombinant PAFAH1B3, FP-rhodamine probe | inhibition, % at 3.39 µM;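 active = inhibition above the screen-wide average of all tested compounds plus 3 SD, cut at about 25% in these data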;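 note: 0% = enzyme with DMSO only and 100% = wells lacking PAFAH1B3 protein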
# Target sequence (Q15102 whole entry, looked up): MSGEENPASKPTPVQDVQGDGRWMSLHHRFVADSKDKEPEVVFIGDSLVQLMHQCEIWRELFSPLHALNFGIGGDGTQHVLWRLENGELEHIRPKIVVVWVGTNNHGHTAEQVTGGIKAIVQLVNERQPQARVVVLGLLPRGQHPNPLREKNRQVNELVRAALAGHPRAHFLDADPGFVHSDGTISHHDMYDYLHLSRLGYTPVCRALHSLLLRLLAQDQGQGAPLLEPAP
# PAFAH2 inh: PAFAH2 enzyme inhibitors, primary screen, biochemical, fluorescence polarization, human; Platelet-activating factor acetylhydrolase 2, cytoplasmic (Homo sapiens), Q99487; recombinant PAFAH2, FP-rhodamine activity probe; inhibition, % at 3.39 µM; 0.99% of 340,000 active; AID 492956, 2010;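 active = inhibition above the mean over all tested compounds plus 3 SD, cut at about 30% in these data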;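 note: inhibitors block probe labeling of enzyme so polarization drops; 0% = enzyme with DMSO and 100% = wells lacking PAFAH2 protein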
# ASAP1 GAP inh: inhibitors of human ASAP1 ArfGAP activity, primary screen, biochemical, fluorescence polarization; ASAP1-stimulated ARF1 GTP hydrolysis, GDP FP detection; 0.19% of 360,000 active; AID 624377, 2012; inhibition, % at 16.5 µM; in the data active = inhibition above about 25%;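 note: 0% = vehicle with enzyme and substrate and 100% = no enzyme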
# Target sequence (Q9ULH1 325-724 limits assumed): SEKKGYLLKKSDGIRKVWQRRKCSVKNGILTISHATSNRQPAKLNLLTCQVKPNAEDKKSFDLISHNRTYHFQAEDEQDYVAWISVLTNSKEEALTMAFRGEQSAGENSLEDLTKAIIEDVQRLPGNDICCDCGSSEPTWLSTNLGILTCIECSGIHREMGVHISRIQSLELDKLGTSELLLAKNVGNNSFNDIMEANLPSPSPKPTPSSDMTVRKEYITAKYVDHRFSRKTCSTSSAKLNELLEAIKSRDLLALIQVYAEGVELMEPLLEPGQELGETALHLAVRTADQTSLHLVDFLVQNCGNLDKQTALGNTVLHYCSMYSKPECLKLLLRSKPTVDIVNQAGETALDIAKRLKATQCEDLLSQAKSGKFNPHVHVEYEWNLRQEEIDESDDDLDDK
# pPAFAH FP conf: pPAFAH (PLA2G7) enzyme inhibitors, confirmation, biochemical, fluorescence polarization, human; shares compounds with pPAFAH FP inh; recombinant pPAFAH, FP-Rh probe fluorescence polarization; inhibition, % at 3.39 µM; 72% of 2,300 active;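 active = mean inhibition of the triplicate above the hit cutoff set for the earlier primary screen, cut at about 25% in these data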;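 note: 0% = enzyme with DMSO and 100% = wells lacking pPAFAH enzyme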
# Starred values were filed as active, the others as inactive; nt = no result shown.
SMILES,pPAFAH FP inh,ARFGAP1 inhibitor,PAFAH1B2 inh,PAFAH1B3 FP inh,PAFAH2 inh,ASAP1 GAP inh,pPAFAH FP conf
CCCCCCC(=O)NC1CCCCN(C)C1=O (stereo not drawn),nt,-1,nt,nt,nt,-6,nt
N#Cc1c(SCC(=O)Nc2cccc(C(F)(F)F)c2)sc2c(O)cc(=O)[nH]c12,40*,-5,11,13,18,1,11
CC(C(=O)Nc1cccnc1)N1C(=O)c2ccccc2C1=O (stereo not drawn),0,2,2,3,13,5,nt
Cc1cc(/C=C2\SC(=S)NC2=O)c(C)[nH]1,46*,-3,-1,12,15,4,1
COc1ccc(NC(=O)COC(=O)CCSc2ccccc2)cc1OC,20,3,10,7,0,6,nt
O=C(Cn1cc(C(F)(F)F)ccc1=O)Nc1ccccc1,2,7,5,3,1,1,nt
COc1ccc(CC(=O)Nc2cccc(/C(C)=N/NC(=O)c3cccc([N+](=O)[O-])c3)c2)cc1,80*,5,3,0,-2,-16,5
COc1ccccc1-c1ccc([C@@H]2C[C@H]3[C@@H](CN2)CON3C)cc1,nt,-6,nt,nt,nt,3,nt
Cc1ccc(S(=O)(=O)N2CCC(=O)N(CCOCc3ccc(Cl)cc3)CC2)cc1,32*,-4,14,-8,2,-5,nt
COc1ccccc1NS(=O)(=O)c1ccc(C)c(C(N)=O)c1,58*,0,-2,3,3,2,1
CCOC(=O)N1CCN(S(=O)(=O)c2ccc(Cl)cc2)CC1,12,7,6,10,2,0,nt
CN(C)c1ccc(N/C=C/C(=O)c2ccccc2)cc1,39*,-8,4,-4,3,-7,6
O=C(Nc1ccc(S(=O)(=O)Nc2nccs2)cc1)c1nn(-c2ccccc2)ccc1=O,25*,1,11,9,24,-1,nt
COC(=O)[C@@H](Cc1ccccc1)N[C@H](/C=C/c1ccccc1)[C@@H](O)Cc1ccccc1,nt,21,nt,nt,nt,8,nt
N#CCCN(C(=O)COC(=O)c1ccc(S(=O)(=O)Nc2ccccc2)cc1)c1ccccc1,35*,8,-1,3,-2,1,18
Cn1c2ccccc2c2cc(/C=N/NC(=O)c3cc(O)ccc3O)ccc21,57*,14,30*,59*,24,0,28*
O=C(COc1ccc(Br)cc1)Nc1ccccc1N1CCCC1,59*,7,15,-3,16,0,8
COc1ccccc1S(=O)(=O)N(C)C[C@H]1Oc2cc(Br)ccc2S(=O)(=O)N([C@H](C)CO)C[C@H]1C,nt,12,nt,nt,nt,3,nt
N#CC1=C(N)Oc2cc(O)c(C=Nc3ccccc3)cc2C1c1ccccc1 (stereo not drawn),8,3,5,-3,7,0,nt
COc1ccc(NS(=O)(=O)c2cccc(C(=O)NNC(=O)c3ccc(O)c(Cl)c3)c2)cc1,10,-10,1,6,1,-11,nt
COc1cc2c(cc1CNC[C@H]1O[C@@H](n3cnc4c(N)ncnc43)[C@H](O)[C@@H]1O)OCO2,-1,nt,5,-3,2,nt,nt
COc1ccccc1/C=C/C(=O)OCC(=O)NCCC1=CCCCC1,18,10,-5,10,25,12,nt
Cc1ccc(NS(=O)(=O)c2csc(C(N)=O)c2)c(C)c1,36*,-1,7,6,-3,5,19
O=C(NCc1ccccc1)c1ccc2nc(-c3ccco3)c(-c3ccco3)nc2c1,71*,-4,15,12,29,6,58*
CCCCC(=Nc1ccc(N)cc1)C1=C(O)C(C(=O)OC)C(C)(C)CC1=O (stereo not drawn),38*,-13,10,14,10,-2,8
SMILES,pPAFAH FP inh,ARFGAP1 inhibitor,PAFAH1B2 inh,PAFAH1B3 FP inh,PAFAH2 inh,ASAP1 GAP inh,pPAFAH FP conf
COC(=O)Cn1cnc2c(NC(=O)c3ccccc3)ncnc21,nt,7,nt,nt,nt,16,nt
COC(=O)[C@]12C[C@H](CC(=O)NCc3cccs3)C(=O)N(CCC3=CCCCC3)C1=C[C@H](COCc1ccccc1)O[C@@H]2C,nt,16,nt,nt,nt,8,nt
Cc1ccc(C(=O)CSc2nnc(-c3c[nH]c4ccccc34)o2)cc1,48*,-3,1,6,1,11,3
O=C(OCc1cc(=O)n2ccsc2n1)c1ccccc1NCCO,74*,-5,4,4,4,11,4
Cn1c2ccccc2c(=O)c2ccc(NCCc3cccs3)cc21,38*,18,12,10,21,-12,16
CC(C)(C)c1ccc(-c2n[nH]c(=S)n2Cc2ccccc2)cc1,7,-3,14,2,4,8,nt
Cc1ccc(C)c(Cn2nnc3c(=O)[nH]c(C4CCN(S(=O)(=O)c5ccc(S(=O)(=O)NC6CC6)cc5)CC4)nc32)c1,42*,4,-6,-13,-29,5,47*
COc1ccc(Cl)cc1NC(=O)CSc1sc2c(O)cc(=O)[nH]c2c1C#N,20,0,0,4,-9,3,nt
Nc1nc(-c2ccco2)c(-c2ccco2)s1,37*,0,-2,12,7,-12,10
CCOc1ccc(C2OC34CCCCC3C(C#N)(C#N)C2(C#N)C(=N)O4)cc1OC (stereo not drawn),42*,nt,37*,43*,46*,nt,1
Oc1c(Cl)cc(Cl)cc1/C=C/c1ccc2cccc(O)c2n1,51*,8,1,11,14,11,49*
COC(=O)C1=C(C)N(Cc2ccccc2C(F)(F)F)C(=NCc2ccc(OC)cc2)NC1c1ccc(F)cc1 (stereo not drawn),nt,8,nt,nt,nt,3,nt
COc1ccccc1C/C(N)=N/O,2,-6,4,7,3,3,nt
COc1cc(C2CC(=O)N3CN(Cc4ccco4)CSC3=C2C#N)ccc1OCc1ccccc1 (stereo not drawn),36*,-5,-1,0,5,4,11
COc1cc(C2C(C#N)=C(N)OC3=C2C(=O)CCC3)c([N+](=O)[O-])cc1OC (stereo not drawn),38*,4,12,27*,26,13,11
